Laboratory results from ChEMBL document CHEMBL4477203 (J Med Chem, 2016).
Numbered stars: 1 amine (or outer) side, 2 acyl side, 3 side chain; on linkers, the order of the positions; unused ones are H or OH. Bridge positions count the residues as written; N and C are the ends. Square brackets hold non-standard residues; d marks the D form. Peptide text beside a SMILES is read from it. I, II: the chains in the order shown. X2 = NCCCCNC(=O)/N=C(\N)NCCC[C@H](N[*:1])C(=O)[*:2]; Suberoyl = O=C(CCCCCCC(=O)[*:2])[*:1]

Experiments:
[1] = biological target: T1, Neuropeptide Y receptor type 4 (Homo sapiens, UniProt P50391); assay: Agonist activity at human NPY Y4 receptor expressed in CHO cells co-expressing Gqi5-mtAEQ assessed as induction of calcium mobilization by aequorin luminescence assay; type: functional, cell-based
Summary of the method: (§1)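 Luminescence was integrated as area under the curve and normalized to the response to 1 µM PP. Data are means ± SEM of at least 3 independent experiments, each run in triplicate.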

[2] = biological target: T1, Neuropeptide Y receptor type 4; assay: Intrinsic activity at human NPY Y4 receptor expressed in CHO cells co-expressing Gqi5-mtAEQ assessed as induction of calcium mobilization by aequorin luminescence assay relative to pancreatic polypeptide; type: functional, cell-based; summary of the method: as §1
[3] = biological target: T1, Neuropeptide Y receptor type 4; assay: Agonist activity at human NPY Y4 receptor expressed in HEK293 cells co-expressing CRE-Luc gene assessed as inhibition of forskolin stimulated luciferase activity after 4.5 hrs by luminescence assay; type: functional, cell-based
Summary of the method: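 HEK293 cells stably co-transfected with a CRE-controlled firefly luciferase reporter and hY4R, tested in phenol-red-free DMEM, pH 7.4. The maximal inhibition by PP was set to 0% activity (α = 1.0). Data are means ± SEM of at least 3 experiments in triplicate.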

[4] = biological target: T1, Neuropeptide Y receptor type 4; assay: Intrinsic activity at human NPY Y4 receptor expressed in HEK293 cells co-expressing CRE-Luc gene assessed as inhibition of forskolin stimulated luciferase activity after 4.5 hrs by luminescence assay relative to pancreatic polypeptide; type: functional, cell-based
Summary of the method: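 HEK293 cells stably co-transfected with a CRE-controlled firefly luciferase reporter and hY4R, tested in phenol-red-free DMEM, pH 7.4. […] The maximal inhibition by PP was set to 0% activity (α = 1.0). Data are means ± SEM of at least 3 experiments in triplicate.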

[5] = biological target: T2, Neuropeptide Y receptor type 1 (Homo sapiens, UniProt P25929); assay: Displacement of [3H]UR-MK136 from human NPY Y1 receptor expressed in human MCF7 cells by liquid scintillation counting; type: cell-based
T2 sequence (P25929 whole entry): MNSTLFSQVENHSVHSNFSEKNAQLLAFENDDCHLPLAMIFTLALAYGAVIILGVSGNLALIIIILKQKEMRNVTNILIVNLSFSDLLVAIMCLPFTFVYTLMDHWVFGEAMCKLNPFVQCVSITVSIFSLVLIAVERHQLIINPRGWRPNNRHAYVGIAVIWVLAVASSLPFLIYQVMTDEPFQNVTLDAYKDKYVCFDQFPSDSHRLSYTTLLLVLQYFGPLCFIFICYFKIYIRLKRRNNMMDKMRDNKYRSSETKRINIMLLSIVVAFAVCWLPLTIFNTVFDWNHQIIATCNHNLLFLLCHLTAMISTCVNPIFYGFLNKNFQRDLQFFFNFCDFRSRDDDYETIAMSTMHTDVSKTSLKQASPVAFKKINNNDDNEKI

[6] = biological target: T3, Neuropeptide Y receptor type 2 (Homo sapiens, UniProt P49146); assay: Displacement of [3H]propionyl-pNPY from human NPY Y2 receptor expressed in CHO cells co-expressing Gqi5-mtAEQ after 90 mins by liquid scintillation counting; type: cell-based
T3 sequence (P49146 whole entry): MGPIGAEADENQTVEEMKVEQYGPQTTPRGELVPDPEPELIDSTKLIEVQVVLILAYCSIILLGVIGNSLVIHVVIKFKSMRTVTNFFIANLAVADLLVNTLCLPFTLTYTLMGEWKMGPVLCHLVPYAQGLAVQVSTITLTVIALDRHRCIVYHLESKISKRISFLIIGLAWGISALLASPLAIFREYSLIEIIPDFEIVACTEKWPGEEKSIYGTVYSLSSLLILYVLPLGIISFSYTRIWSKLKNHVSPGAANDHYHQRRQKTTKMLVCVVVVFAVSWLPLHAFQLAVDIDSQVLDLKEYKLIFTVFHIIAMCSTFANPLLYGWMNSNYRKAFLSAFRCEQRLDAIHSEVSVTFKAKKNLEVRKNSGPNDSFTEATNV
Summary of the method: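 Adherent CHO-hY2R-Gqi5-mtAEQ cells in buffer I with 1% BSA and 0.1 mg/mL bacitracin at 22 °C. […] Incubation was 90 min, followed by two ice-cold washes, lysis and scintillation counting.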

[7] = biological target: T1, Neuropeptide Y receptor type 4; assay: Displacement of [3H](2R,7R)-10 from human NPY Y4 receptor expressed in CHO cells co-expressing Gqi5-mtAEQ after 90 mins in presence of sodium-free HEPES buffer by liquid scintillation counting; type: cell-based
[8] = biological target: T4, Neuropeptide Y receptor type 1 (Homo sapiens) (UniProt P25929); assay: Antagonist activity at human NPY Y1 receptor expressed in human HEL cells assessed as inhibition of the pNPY-stimulated intracellular [Ca2+] mobilization by Fura-2 based luminescence spectrometry; type: functional, cell-based
T4 sequence (whole entry): T2 sequence (P25929 whole entry)
Summary of the method: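 Functional Y1R assay on HEL cells, which express Y1R endogenously. Intracellular Ca2+ was read with Fura-2 on a luminescence spectrometer. Antagonism is expressed as Kb.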

[9] = biological target: T5, Neuropeptide Y receptor type 5 (Homo sapiens, UniProt Q15761); assay: Displacement of [3H]propionyl-pNPY from human NPY Y5 receptor expressed in human HEC1b cells after 120 mins by liquid scintillation counting; type: cell-based
T5 sequence (Q15761 whole entry): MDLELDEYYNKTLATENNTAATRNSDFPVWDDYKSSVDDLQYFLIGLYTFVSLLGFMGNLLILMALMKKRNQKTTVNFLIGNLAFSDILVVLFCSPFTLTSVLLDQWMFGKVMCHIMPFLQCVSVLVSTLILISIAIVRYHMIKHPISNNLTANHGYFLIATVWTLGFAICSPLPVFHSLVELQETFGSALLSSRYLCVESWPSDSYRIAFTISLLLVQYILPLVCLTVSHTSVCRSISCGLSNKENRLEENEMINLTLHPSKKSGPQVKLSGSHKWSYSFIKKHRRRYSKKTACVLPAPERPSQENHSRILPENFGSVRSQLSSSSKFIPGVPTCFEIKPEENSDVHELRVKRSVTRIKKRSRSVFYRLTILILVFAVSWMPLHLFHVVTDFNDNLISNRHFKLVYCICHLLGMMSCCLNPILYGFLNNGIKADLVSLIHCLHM
Summary of the method: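 Adherent HEC-1B-hY5 cells in buffer II with 1% BSA and 0.1 mg/mL bacitracin at 22 °C. […] Incubation was 120 min, followed by ice-cold washes, lysis and scintillation counting.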

[10] = biological target: T1, Neuropeptide Y receptor type 4; assay: Displacement of [3H](2R,7R)-10 from human NPY Y4 receptor expressed in CHO cells co-expressing Gqi5-mtAEQ after 90 mins in presence of L-15 medium by liquid scintillation counting; type: cell-based
[11] = biological target: T1, Neuropeptide Y receptor type 4; assay: Displacement of [3H]18 from human NPY Y4 receptor expressed in CHO cells co-expressing Gqi5-mtAEQ after 90 mins by liquid scintillation counting; type: cell-based
[12] = biological target: T1, Neuropeptide Y receptor type 4; assay: Binding affinity to human NPY Y4 receptor expressed in CHO cells co-expressing Gqi5-mtAEQ assessed as apparent association rate constant after 2 to 180 mins by liquid scintillation counting; type: cell-based; conditions: tested as the 3H-labelled form
Summary of the method: (§2)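 Adherent CHO-hY4-Gqi5-mtAEQ cells (about 90% confluent) in buffer I with 1% BSA and 0.1 mg/mL bacitracin at 22 °C. Tritiated radioligand was applied at 1.5 nM for 2–180 min. Wells were washed twice with ice-cold buffer I, lysed and counted. kobs was taken from ln[Beq/(Beq-Bt)] versus time. Data are means of 3 experiments in triplicate.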

[13] = biological target: T1, Neuropeptide Y receptor type 4; assay: (§3) Binding affinity to human NPY Y4 receptor expressed in CHO cells co-expressing Gqi5-mtAEQ assessed as fast dissociation rate constant preincubated for 2 hrs followed by addition of (2R,7R)-Diaminooctanedioyl-bis(Tyr-Arg-Leu-Arg-Tyr-amide)Hexa(hydrotrifluoroacetate) by liquid scintillation counting; type: cell-based; conditions: tested as the 3H-labelled form
[14] = biological target: T1, Neuropeptide Y receptor type 4; assay: (§4) Binding affinity to human NPY Y4 receptor expressed in CHO cells co-expressing Gqi5-mtAEQ assessed as slow dissociation rate constant preincubated for 2 hrs followed by addition of (2R,7R)-Diaminooctanedioyl-bis(Tyr-Arg-Leu-Arg-Tyr-amide)Hexa(hydrotrifluoroacetate) by liquid scintillation counting; type: cell-based; conditions: tested as the 3H-labelled form
[15] = biological target: T1, Neuropeptide Y receptor type 4; assay: Binding affinity to human NPY Y4 receptor expressed in CHO cells co-expressing Gqi5-mtAEQ assessed as unspecific binding in presence of (2R,7R)-Diaminooctanedioyl-bis(Tyr-Arg-Leu-Arg-Tyr-amide)Hexa(hydrotrifluoroacetate) by liquid scintillation counting; type: cell-based; conditions: tested as the 3H-labelled form
[16] = biological target: T1, Neuropeptide Y receptor type 4; assay: Binding affinity to human NPY Y4 receptor expressed in CHO cells co-expressing Gqi5-mtAEQ assessed as time required for complete association by liquid scintillation counting; type: cell-based; conditions: tested as the 3H-labelled form; summary of the method: as §2
[17] = biological target: T1, Neuropeptide Y receptor type 4; assay: as §3, with “half life t1/2(1) at 1.5 uM incubated” for “rate constant preincubated”, “in presence of 200-fold excess” for “followed by addition”; type: cell-based; conditions: tested as the 3H-labelled form
[18] = biological target: T1, Neuropeptide Y receptor type 4; assay: as §4, with “half life t1/2(2) at 1.5 uM incubated” for “rate constant preincubated”, “in presence of 200-fold excess” for “followed by addition”; type: cell-based; conditions: tested as the 3H-labelled form
[19] = biological target: T1, Neuropeptide Y receptor type 4; assay: as §4, with “dissociation” for “dissociation rate”, “at 1.5 uM incubated” for “preincubated”, “in presence of 200-fold excess” for “followed by addition”; type: cell-based; conditions: tested as the 3H-labelled form
[20] = biological target: T1, Neuropeptide Y receptor type 4; assay: as §4, with “half life at 1.5 uM incubated” for “rate constant preincubated”, “in presence of 200-fold excess” for “followed by addition”; type: cell-based; conditions: tested as the 3H-labelled form

T1 sequence (P50391 whole entry): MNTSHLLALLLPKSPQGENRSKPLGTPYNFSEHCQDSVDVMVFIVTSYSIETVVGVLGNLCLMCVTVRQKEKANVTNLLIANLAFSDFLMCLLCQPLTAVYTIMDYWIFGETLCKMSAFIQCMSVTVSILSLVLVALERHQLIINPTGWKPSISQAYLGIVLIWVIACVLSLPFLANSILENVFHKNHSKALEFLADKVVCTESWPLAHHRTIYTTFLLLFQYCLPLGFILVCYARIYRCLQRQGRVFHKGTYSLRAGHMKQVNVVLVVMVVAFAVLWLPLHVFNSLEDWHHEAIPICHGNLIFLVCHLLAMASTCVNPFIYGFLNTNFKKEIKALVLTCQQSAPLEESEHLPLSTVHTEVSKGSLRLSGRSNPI

Row | EC50 [1] [nM] | Intrinsic activity [2] | EC50 [3] [nM] | Intrinsic activity [4] | Ki [5] [nM] | Ki [6] [nM] | Ki [7] [nM] | Kb [8] [nM] | Ki [9] [nM] | K [12] [min⁻¹] | K [13] [min⁻¹] | K [14] [min⁻¹] | Activity [15] [%] | TIME [16] [h] | T1/2 [17] [h] | T1/2 [18] [h] | K [19] [min⁻¹] | T1/2 [20] [h] | SMILES | Ki [10] [nM] | Ki [11] [nM]
1 | 6.4 | 0.8 | 1.7 | 1.06 | 410 | 730 | 1.2 | 25.3 | 140 | – | – | – | – | – | – | – | – | – | CC(C)C[C@H](NC(=O)[C@H](CCCNC(=N)N)NC(=O)[C@H](Cc1ccc(O)cc1)NC(=O)CCCCCCC(=O)N[C@@H](Cc1ccc(O)cc1)C(=O)N[C@@H](CCCN/C(N)=N/C(=O)NCCCCN)C(=O)N[C@@H](CC(C)C)C(=O)N[C@@H](CCCNC(=N)N)C(=O)N[C@@H](Cc1ccc(O)cc1)C(N)=O)C(=O)N[C@@H](CCCNC(=N)N)C(=O)N[C@@H](Cc1ccc(O)cc1)C(N)=O (I: Y[X2]LRY-NH2 / II: YRLRY-NH2; linker I:N-II:N via Suberoyl) | – | –
2 | 14 | 0.76 | 4 | 1 | 400 | 420 | 0.87 | – | 710 | 0.0467 | 0.0329 | 0.0024 | 10 | 1.67 | 0.352 | 4.82 | 0.0085 | 1.36 | CCC(=O)N[C@@H](CCCC[C@H](N)C(=O)N[C@@H](Cc1ccc(O)cc1)C(=O)N[C@@H](CCCNC(=N)N)C(=O)N[C@@H](CC(C)C)C(=O)N[C@@H](CCCNC(=N)N)C(=O)N[C@@H](Cc1ccc(O)cc1)C(N)=O)C(=O)N[C@@H](Cc1ccc(O)cc1)C(=O)N[C@@H](CCCNC(=N)N)C(=O)N[C@@H](CC(C)C)C(=O)N[C@@H](CCCNC(=N)N)C(=O)N[C@@H](Cc1ccc(O)cc1)C(N)=O | 6.3 | 0.32
3 | – | – | – | – | – | – | – | – | – | – | – | – | – | – | – | – | – | – | NCCN(CCNC(=O)c1ccc(C(=O)NCCOCCOCCNC(=O)/N=C(/N)NCCC[C@@H](NC(=O)C(c2ccccc2)c2ccccc2)C(=O)NCc2ccc(O)cc2)cc1)CCNC(=O)c1ccc(C(=O)NCCOCCOCCNC(=O)/N=C(/N)NCCC[C@@H](NC(=O)C(c2ccccc2)c2ccccc2)C(=O)NCc2ccc(O)cc2)cc1 | 150 | 630
